Laboratory results as given in ChEMBL document CHEMBL4765495, “Semisynthesis and Biological Evaluation of Platencin Thioether Derivatives: Dual FabF and FabH Inhibitors against MRSA” (ACS Med Chem Lett, 2021).
pIC50, pKd: −log10 of the molar value. ≈ marks a conversion by molar mass, not a printed value. Calls of active or inactive are those of the source. The rule behind the calls is not given here.

How the values were obtained:
Staphylococcus aureus [1] = assay: Antibacterial activity against Staphylococcus aureus ATCC 29213 assessed as inhibition of bacterial growth measured after 16 hrs by agar plate dilution method; type: functional
Summary of the method: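 MIC determined by plate dilution against the reference strain; values from at least two independent experiments.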

Staphylococcus aureus [2] = assay: Antibacterial activity against methicillin resistant Staphylococcus aureus infected in C57BL/6J mouse model of peritonitis assessed as bacterial load in kidney at 10 mg/kg, ip administered at 1 and 5 hrs post infection; type: functional, organism-based
Summary of the method: (§1)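 Female C57BL/6J mice infected intraperitoneally with 1.5–2.0 × 10^7 CFU MRSA in 5% w/v hog gastric mucin; n = 5 per group; intraperitoneal treatment at 10 mg/kg at 1 and 5 h post-infection; vancomycin 10 mg/kg as control; survival and kidney bacterial load recorded.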

Staphylococcus aureus [3] = assay: Antibacterial activity against methicillin resistant Staphylococcus aureus assessed as inhibition of bacterial growth measured after 16 hrs by agar plate dilution method; type: functional
Summary of the method: (§2)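 Clinical MSSA and MRSA strains isolated from local hospitals; MIC determined by plate dilution; data from at least two independent experiments.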

Escherichia coli [4] = assay: Binding affinity to His6-tagged Escherichia coli FabH expressed in Escherichia coli BL21 (DE3) assessed as decrease in melting temperature at 10 uM by SYPRO orange based differential scanning fluorimetry
Summary of the method: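 Purified E. coli FabH melting curves were recorded with and without ligand by thermal-shift fluorometry in 1.0 M Tris-HCl, pH 6.8, a buffer chosen from seven screened. ΔTm was taken from the Tm shift; n = 4.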

[5] = target: T1, 3-oxoacyl-[acyl-carrier-protein] synthase 2 (Staphylococcus aureus) (UniProt Q5TKS0); assay: Binding affinity to His6-tagged Staphylococcus aureus FabF expressed in Escherichia coli BL21 (DE3) assessed as decrease in melting temperature at 10 uM by SYPRO orange based differential scanning fluorimetry
T1 sequence (whole entry): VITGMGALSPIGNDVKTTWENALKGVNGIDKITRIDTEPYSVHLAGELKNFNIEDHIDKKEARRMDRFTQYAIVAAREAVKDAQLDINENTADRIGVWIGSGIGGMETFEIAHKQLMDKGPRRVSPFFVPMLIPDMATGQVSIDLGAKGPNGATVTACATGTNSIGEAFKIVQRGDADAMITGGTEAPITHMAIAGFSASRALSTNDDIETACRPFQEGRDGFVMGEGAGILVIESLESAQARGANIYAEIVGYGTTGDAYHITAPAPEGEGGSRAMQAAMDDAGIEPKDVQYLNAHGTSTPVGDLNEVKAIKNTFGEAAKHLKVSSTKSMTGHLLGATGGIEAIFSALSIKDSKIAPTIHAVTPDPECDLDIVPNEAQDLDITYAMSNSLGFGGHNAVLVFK
Summary of the method: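 S. aureus FabF melting curves were measured by DSF in 20 mM HEPES, 180 mM NaCl, pH 7.5, a buffer selected by screening seven buffers. ΔTm was derived from the melting-temperature shift caused by ligand; n = 4.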

Staphylococcus aureus [6] = assay: Antibacterial activity against methicillin resistant Staphylococcus aureus infected in C57BL/6J mouse model of peritonitis assessed as mouse survival by measuring number of mouse at 10 mg/kg, ip administered at 1 and 5 hrs post infection relative to control; type: functional; summary of the method: as §1
Staphylococcus aureus [7] = assay: Antibacterial activity against methicillin sensitive Staphylococcus aureus assessed as inhibition of bacterial growth measured after 16 hrs by agar plate dilution method; type: functional; summary of the method: as §2
Staphylococcus aureus [8] = assay: Antibacterial activity against macrolide, lincomycin, telithromycin resistant and cipro-bay susceptible, methicillin-resistant Staphylococcus aureus assessed as bacterial growth inhibition; type: functional
Staphylococcus aureus [9] = assay: Antibacterial activity against methicillin, macrolide, lincomycin, telithromycin, cipro-bay resistant Staphylococcus aureus assessed as bacterial growth inhibition; type: functional
Staphylococcus aureus [10] = assay: Antibacterial activity against methicillin, fusidic-acid, macrolide resistant and lincomycin, telithromycin, cipro-bay susceptible Staphylococcus aureus assessed as bacterial growth inhibition; type: functional
Staphylococcus aureus [11] = assay: Antibacterial activity against methicillin resistant and macrolide, lincomycin, telithromycin, cipro-bay susceptible Staphylococcus aureus assessed as bacterial growth inhibition; type: functional
[12] = Binding affinity to His6-tagged Escherichia coli FabF C163Q mutant expressed in Escherichia coli BL21 (DE3) assessed as binding constant measured after 200 sec by isothermal titration calorimetry
Summary of the method: (§3)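 Ligands were dissolved in PBS (10 mM, pH 7.4) and titrated into E. coli FabF(C163Q) in the same buffer. Protein was at 12 or 14 μM and ligand at 250 μM. Thermodynamic parameters (ΔH, ΔS, ΔG, Kd, n) were calculated from the heat of binding. Runs were done at least three times; one representative run was used.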

[13] = Inhibition of Staphylococcus aureus FabB/FabF
Staphylococcus aureus [14] = assay: Antibacterial activity against methicillin resistant Staphylococcus aureus assessed as inhibition of bacterial growth measured after 18 hrs in presence of 10% human serum by resazurin dye based broth dilution assay; type: functional
Staphylococcus aureus [15] = assay: Antibacterial activity against methicillin resistant Staphylococcus aureus infected in C57BL/6J mouse model of peritonitis assessed as mouse survival when infected with 2.5x10^7 CFU bacteria at 10 mg/kg, ip administered at 1 and 5 hrs post infection; type: functional, organism-based
Summary of the method: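 Female C57BL/6J mice given a higher intraperitoneal MRSA inoculum of 2.5 × 10^7 CFU; intraperitoneal treatment at 1 and 5 h post-infection; survival recorded.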

Escherichia coli [16] = assay: Binding affinity to His6-tagged Escherichia coli FabF C163Q mutant expressed in Escherichia coli BL21 (DE3) assessed as change in entropy measured after 200 sec by isothermal titration calorimetry; summary of the method: as §3
Staphylococcus aureus [17] = assay: Inhibition of Staphylococcus aureus FabH A81V/A111T mutant assessed as bacterial growth inhibition measured after 18 hrs by resazurin dye based broth dilution assay
Summary of the method: (§4)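 S. aureus strains carrying point mutations in the FabH active site; MIC determined by broth dilution; data from at least two independent experiments.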

Escherichia coli [18] = assay: Binding affinity to His6-tagged Escherichia coli FabF C163Q mutant expressed in Escherichia coli BL21 (DE3) assessed as stoichiometry ratio measured after 200 sec by isothermal titration calorimetry; summary of the method: as §3
Staphylococcus aureus [19] = assay: Inhibition of Staphylococcus aureus FabH A81V mutant assessed as bacterial growth inhibition measured after 18 hrs by resazurin dye based broth dilution assay; summary of the method: as §4
Staphylococcus aureus [20] = assay: Antibacterial activity against methicillin resistant Staphylococcus aureus infected in C57BL/6J mouse model of peritonitis assessed as mouse survival at 10 mg/kg, ip administered at 1 and 5 hrs post infection; type: functional, organism-based; summary of the method: as §1
[21] = Inhibition of Staphylococcus aureus FabH
Enterococcus faecalis = assay: Antibacterial activity against Enterococcus faecalis ATCC 29212 assessed as inhibition of bacterial growth measured after 16 hrs by agar plate dilution method; type: functional
Escherichia coli [22] = assay: Antibacterial activity against Escherichia coli harboring delta tolC mutant assessed as inhibition of bacterial growth measured after 16 hrs by agar plate dilution method; type: functional
Escherichia coli [23] = assay: Binding affinity to His6-tagged Escherichia coli FabF C163Q mutant expressed in Escherichia coli BL21 (DE3) assessed as change in enthalpy measured after 200 sec by isothermal titration calorimetry; summary of the method: as §3
Escherichia coli [24] = assay: Binding affinity to His6-tagged Escherichia coli FabF C163Q mutant expressed in Escherichia coli BL21 (DE3) assessed Gibbs free energy change measured after 200 sec by isothermal titration calorimetry; summary of the method: as §3

In the case of `C=CCSC1=C[C@]23CCC(C[C@H]2[C@](C)(CCC(=O)Nc2c(O)ccc(C(=O)O)c2O)C1=O)C(=C)C3` (single isomer, unassigned), the MIC (Staphylococcus aureus [1]) was 2 µg/mL (≈ 4.02 µM), the Activity (Staphylococcus aureus [2]) was “Active” and the MIC (Staphylococcus aureus [3]) was 1 µg/mL (≈ 2.01 µM). The Activity (Escherichia coli [4]) was “Active”, the Activity [5] was “Active” and the Activity (Staphylococcus aureus [6]) was 80%. It also gave an MIC (Staphylococcus aureus [7]) of 1 µg/mL (≈ 2.01 µM).
Work on `C=C1[C@H]2CC[C@@]3(C=CC(=O)[C@@](C)(CCC(=O)Nc4c(O)ccc(C(=O)O)c4O)[C@@H]3C2)[C@H]1O` [PLATENCIN A3] yielded an MIC (Staphylococcus aureus [8]) of 8 µg/mL (≈ 18.1 µM), an MIC (Staphylococcus aureus [9]) of 8 µg/mL (≈ 18.1 µM) and an MIC (Staphylococcus aureus [10]) of 8 µg/mL (≈ 18.1 µM). For the same compound, the MIC (Staphylococcus aureus [11]) was 8 µg/mL (≈ 18.1 µM).
Work on `C=C1C[C@@]23C=CC(=O)[C@@](C)(CCC(=O)Nc4c(O)ccc(C(=O)O)c4O)[C@@H]2C[C@@H]1CC3` [PLATENCIN] yielded a pKd [12] of 7.57, a pIC50 [13] of 5.34 and an MIC (Staphylococcus aureus [1]) of 1 µg/mL (≈ 2.35 µM). The MIC (Staphylococcus aureus [14]) was 8 µg/mL, the Activity (Staphylococcus aureus [2]) was “Active” and the Activity (Staphylococcus aureus [15]) was “inactive”. The -TdeltaS (Escherichia coli [16]) was -31.1 kJ/mol, the MIC (Staphylococcus aureus [17]) was 32 µg/mL (≈ 75.2 µM) and the MIC (Staphylococcus aureus [3]) was 1 µg/mL (≈ 2.35 µM). For the same compound, the Ratio (Escherichia coli [18]) was 1.12, the Activity (Escherichia coli [4]) was “Active” and the MIC (Staphylococcus aureus [19]) was over 32 µg/mL. The Activity (Staphylococcus aureus [20]) was “Active”, the Activity [5] was “Active” and the MIC (Staphylococcus aureus [7]) was 1 µg/mL (≈ 2.35 µM). The pIC50 [21] was 5.04, the MIC (Enterococcus faecalis) was 2 µg/mL (≈ 4.7 µM) and the MIC (Escherichia coli [22]) was 4 µg/mL (≈ 9.4 µM). For the same compound, the deltaH (Escherichia coli [23]) was -11.9 kJ/mol and the deltaG (Escherichia coli [24]) was -43 kJ/mol.
